These results are taken from ChEMBL document CHEMBL3763025, “Synthesis of novel diflunisal hydrazide-hydrazones as anti-hepatitis C virus agents and hepatocellular carcinoma inhibitors” (Eur J Med Chem, 2016).

The source made the active and inactive calls. No cut-off for these calls is given here.

Data set [1] can be described thus: Cytotoxicity against human Huh7.5 cells assessed as cell viability after 42 hrs by MTS assay. The class given is cell-based, Huh-7. The gist of the method:
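CC50 measured in parental Huh7.5 cells using the colorimetric MTS assay, with equal amounts of DMSO as control. Mean of three independent experiments with standard deviation.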

For data set [2], the system named is Hepatitis C virus. As to the kind of experiment: Antiviral activity against HCV genotype 2a infected in Huh7.5 FGR-JC1-Rluc2A cells assessed as inhibition of viral replication at 50 uM after 42 hrs by MTS assay relative to control. In kind it is functional. The conditions noted are these: Hepacivirus hominis, Huh7.5, 42 h, in the assay text read “Renilla luciferase reporter assay” for “MTS assay”. The gist of the method: (§1)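 Replicon reporter cells (Huh7/Rep-Feo1b or Huh7.5-FGR-JC1-Rluc2A) grown in DMEM with 10% fetal calf serum and 0.5 mg/mL G418 at 37°C, 5% CO2. Seeded at 1x10^4 per well, compound added 8 h after seeding at 50 µM for 42 h. Luciferase signal expressed relative to equivalent DMSO-treated controls. Average of three independent experiments.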
(In general: Tetrazolium assays rely on reduction of a dye to a coloured formazan, in cell work by metabolically active cells.)

In data set [3] the test system is Hepatitis C virus. As to the kind of experiment: Antiviral activity against HCV genotype 1b infected in Huh7/Rep-Feo1b cells assessed as inhibition of viral replication at 50 uM after 42 hrs by MTS assay relative to control. The class given is functional, Hepacivirus hominis. The conditions noted are these: Huh-7, 42 h. The gist of the method: as §1
Data set [4] has as its system Hepatitis C virus. As to the kind of experiment: Antiviral activity against HCV genotype 1b infected in Huh7/Rep-Feo1b cells assessed as inhibition of viral replication after 42 hrs by MTS assay. In kind it is functional, organism-based, Hepacivirus hominis. To be noted: Huh-7, 42 h. In outline: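 Huh7/Rep-Feo1b replicon reporter cells kept in DMEM with 10% fetal calf serum and 0.5 mg/mL G418 at 37°C, 5% CO2. Cells seeded at 1x10^4 per well, dosed 8 h later and incubated 42 h with DMSO as control. Luciferase signal read relative to DMSO. EC50 derived from dose-response curves at 8-10 concentrations, mean of three independent experiments with standard deviation.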

A short description of data set [5]: Selectivity index, ratio of CC50 for human Huh7.5 cells to EC50 for HCV genotype 1b infected in Huh7/Rep-Feo1b cells. Further details: species or system Huh-7. In outline:
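Selectivity index taken as the ratio of CC50 (MTS assay, parental Huh7.5 cells) to EC50 (dose-response curves at 8-10 concentrations, Huh7/Rep-Feo1b luciferase replicon, 42 h treatment).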

Data set [6] concerns Hepacivirus hominis. As to the kind of experiment: Inhibition of HCV NS5B RNA dependent RNA polymerase using UTP/[alpha-32P]UTP as substrate at 50 uM after 1 hr by liquid scintillation counter analysis.
Data set [7] is described as follows: Cytotoxicity against human HuH7 cells assessed as inhibition of cell proliferation after 72 hrs by sulforhodamine B assay. The class given is functional, cell-based, Huh-7. In outline:
(§2)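 Liver cancer cells grown in DMEM or RPMI with 10% FCS, 2 mM L-glutamine and penicillin/streptomycin at 37°C, 5% CO2. Plated at 1000-3000 cells per well for 24 h, then exposed to 2.5–40 µM for 72 h. Cells TCA-fixed, stained with 0.4% sulforhodamine B in 1% acetic acid, dye solubilized in 10 mM Tris base, absorbance read at 515 nm. Normalized to DMSO, triplicate.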
In general terms: Sulforhodamine B stains cellular protein and so reports cell mass.

The subject of data set [8] is HepG2. Description: Cytotoxicity against human HepG2 cells assessed as inhibition of cell proliferation after 72 hrs by sulforhodamine B assay. The class given is functional, cell-based. The gist of the method:
as §2

The nature of data set [9]: Cytotoxicity against human Hep3B cells assessed as inhibition of cell proliferation after 72 hrs by sulforhodamine B assay. The class given is functional, cell-based, Hep 3B2. In outline:
as §2

The nature of data set [10]: Cytotoxicity against human Mahlavu cells assessed as inhibition of cell proliferation after 72 hrs by sulforhodamine B assay. The class given is functional, cell-based. In outline: as §2
A short description of data set [11]: Cytotoxicity against human FOCUS cells assessed as inhibition of cell proliferation after 72 hrs by sulforhodamine B assay. The class given is functional, cell-based. In outline:
as §2

A short description of data set [12]: Cytotoxicity against human SNU475 cells assessed as inhibition of cell proliferation after 72 hrs by sulforhodamine B assay. In kind it is functional, cell-based, SNU-475. The gist of the method: as §2
In data set [13] the test system is Huh-7. Description: Induction of apoptosis in human HuH7 cells assessed as nuclear condensation at IC50 after 72 hrs by hoechst 33258 staining based fluorescence microscopy. In kind it is functional, cell-based.
Data set [14] relates to Huh-7. As to the kind of experiment: Induction of apoptosis in human HuH7 cells assessed as DNA fragmentation at IC50 after 72 hrs by hoechst 33258 staining based fluorescence microscopy. The class given is functional, cell-based.
Data set [15] can be described thus: Cell cycle arrest in human Mahlavu cells assessed as accumulation at subG1/G0 phase at IC50 after 72 hrs by propidium iodide staining-based Muse cell cycle analyzer. In kind it is functional.
In data set [16] the test system is Huh-7. As to the kind of experiment: Induction of apoptosis in human HuH7 cells assessed as cleavage of PARP protein at IC50 after 72 hrs by Western blot analysis. In kind it is functional, cell-based. The gist of the method: (§3)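 Cells plated in 100 mm dishes. […] Western blot probed with anti-PARP to detect cleaved PARP, with β-actin as loading control.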
For orientation: Immunoblotting shows a protein as a band on a membrane.

Data set [17] deals with Mahlavu. As to the kind of experiment: Induction of apoptosis in human Mahlavu cells assessed as cleavage of PARP protein at IC50 after 72 hrs by Western blot analysis. In kind it is functional, cell-based. The gist of the method:
as §3

The CC50 is the concentration that lowers cell viability or growth by half. As a reminder, the inhibition is the change of the read-out against control, counted positive when it falls. In general, EC50 refers to the concentration at which the effect is half-maximal. One may read the IC50 as the concentration at which inhibition is half-maximal.

With `O=C(N/N=C/c1cccnc1)c1cc(-c2ccc(F)cc2F)ccc1O`, the CC50 at 42 h in data set [1] is greater than 200 µM. For the same compound, the inhibition at 50 µM amounted to 88% in [2] and 83% in data set [3]. In addition, the EC50 in [4] is 8.1 µM. For the same compound, in data set [5], the “Ratio CC50/EC50” value is greater than 24.7. In data set [6], this compound yielded an inhibition of 8%.
As for `O=C(N/N=C/c1cccs1)c1cc(-c2ccc(F)cc2F)ccc1O`, in data set [1], the CC50 at 42 h is greater than 50 µM. Besides, the values for the inhibition at 50 µM in data set [2] and in data set [3] were 98% and 91%, respectively. In addition, in [4], the EC50 is 15.6 µM. In addition, in data set [5], the “Ratio CC50/EC50” value is given as greater than 3.2. For the same compound, the inhibition in data set [6] was found to be 17%.
For the compound `CCc1ccc(/C=N/NC(=O)c2cc(-c3ccc(F)cc3F)ccc2O)s1`, the CC50 at 42 h in data set [1] is greater than 50 µM. In addition, the inhibition at 50 µM in [2] came to 96%; in [3], 65%. In addition, in [6], the inhibition result was “inactive”.
For `O=C(N/N=C/c1ccccn1)c1cc(-c2ccc(F)cc2F)ccc1O`, in data set [1], the CC50 at 42 h is greater than 100 µM. Further, the figures for the inhibition at 50 µM in data set [2] and in [3] were 90% and 79%, respectively. For the same compound, in data set [4], the EC50 came to 3.9 µM. In data set [5], the “Ratio CC50/EC50” value was greater than 25.6. The inhibition entry in [6] was “inactive”. In addition, the IC50 in data set [7] (Homo sapiens, Huh-7, 72 h, read-out: IC50) stood at 10 µM; in data set [8] (Homo sapiens, HepG2, 72 h, read-out: IC50) it was 10.3 µM; in [9] (Homo sapiens, Hep3B, 72 h, read-out: IC50), 16.2 µM; in [10] it was 4.74 µM; in [11], 9.29 µM; in [12] (Homo sapiens, SNU-475, 72 h, read-out: IC50) it was 8.33 µM. Also, the outcome in data set [13], in data set [14], in data set [15] and in data set [17] was Active. Besides, the outcome in [16] was inactive.
Consider `O=C(N/N=C/c1c(F)cccc1F)c1cc(-c2ccc(F)cc2F)ccc1O`, for which the CC50 at 42 h in data set [1] was greater than 100 µM. For the same compound, the inhibition at 50 µM in [2] was 72%; in data set [3] it was 69%. The inhibition entry in data set [6] is “inactive”.
Turning to `Cc1ccc(/C=N/NC(=O)c2cc(-c3ccc(F)cc3F)ccc2O)s1`, the CC50 at 42 h in [1] is greater than 50 µM. For the same compound, the inhibition at 50 µM in [2] is 95%; in data set [3], 64%. This compound registered an inhibition in [6] of 8%.
For the compound `N#Cc1ccc(/C=N/NC(=O)c2cc(-c3ccc(F)cc3F)ccc2O)cc1`, the CC50 at 42 h in data set [1] was greater than 200 µM. For the same compound, the figures for the inhibition at 50 µM in data set [2] and in data set [3] were 82% and 77%, respectively. Moreover, the EC50 in data set [4] was found to be 11.8 µM. Moreover, in data set [5], the “Ratio CC50/EC50” value is greater than 16.9. For the same compound, the inhibition result in data set [6] is “inactive”.
On to `O=C(N/N=C/c1ccncc1)c1cc(-c2ccc(F)cc2F)ccc1O`, for which the CC50 at 42 h in [1] is greater than 50 µM. Further, the inhibition at 50 µM in data set [2] was 23%; in data set [3], 33%. This compound also yielded an inhibition in data set [6] of 7%.
The matching figures for `O=C(N/N=C/c1ccccc1Cl)c1cc(-c2ccc(F)cc2F)ccc1O`: less than 50 µM, 78%, 90% and 7%.
Consider `O=C(N/N=C/c1ccc2ccccc2c1)c1cc(-c2ccc(F)cc2F)ccc1O`, for which, in data set [1], the CC50 at 42 h was greater than 100 µM. Moreover, the inhibition at 50 µM in data set [2] was determined as 58%; in [3], 65%. Besides, the inhibition result in data set [6] is “inactive”.
In the case of `O=C(N/N=C/c1cccc2ccccc12)c1cc(-c2ccc(F)cc2F)ccc1O`, in data set [1], the CC50 at 42 h is greater than 200 µM. Besides, the inhibition at 50 µM in data set [2] stood at 70%; in [3] it was 79%. For the same compound, in [4], the EC50 came to 16.5 µM. The “Ratio CC50/EC50” value in [5] is reported as greater than 6.1. Also, in data set [6], the inhibition result is “inactive”.
In the case of `O=C(N/N=C/c1ccc2c(c1)OC(F)(F)O2)c1cc(-c2ccc(F)cc2F)ccc1O`, the CC50 at 42 h in [1] is less than 50 µM. For the same compound, the inhibition at 50 µM in data set [2] amounted to 95%; in data set [3] it was 65%. Moreover, in data set [6], the inhibition entry is “inactive”.
For the compound `O=C(N/N=C/c1c(Cl)cccc1Cl)c1cc(-c2ccc(F)cc2F)ccc1O`, the CC50 at 42 h in [1] is less than 50 µM. Further, the results for the inhibition at 50 µM in data set [2] and in data set [3] were 96% and 72%, respectively. Moreover, the inhibition entry in data set [6] was “inactive”.
`O=C(N/N=C/c1ccc(C(F)(F)F)cc1)c1cc(-c2ccc(F)cc2F)ccc1O`: the CC50 at 42 h in data set [1] is less than 50 µM. The inhibition at 50 µM in data set [2] is 99%; in [3], 86%. This compound also had an inhibition in data set [6] of 12%.
The corresponding values for `O=C(N/N=C/c1cccc(Br)c1)c1cc(-c2ccc(F)cc2F)ccc1O` are less than 50 µM, 92%, 81% and 9%.
Consider `O=C(N/N=C/c1ccc(Cl)c(Cl)c1)c1cc(-c2ccc(F)cc2F)ccc1O`, for which, in data set [1], the CC50 at 42 h is less than 50 µM. Also, the inhibition at 50 µM turned out to be 95% in data set [2] and 66% in data set [3]. In addition, the inhibition result in [6] was “inactive”.
`O=C(N/N=C/c1cccc(C(F)(F)F)c1)c1cc(-c2ccc(F)cc2F)ccc1O`: the CC50 at 42 h in data set [1] was less than 50 µM. For the same compound, the values for the inhibition at 50 µM in [2] and in data set [3] were 99% and 87%, respectively. Besides, the inhibition in data set [6] is 18%.
On to `O=C(N/N=C/c1cccc(Oc2ccccc2)c1)c1cc(-c2ccc(F)cc2F)ccc1O`, for which, in data set [1], the cytotoxic concentration (CC50) at 42 h is less than 50 µM. Moreover, the inhibition at 50 µM was determined as 99% in data set [2] and 92% in data set [3]. In addition, the inhibition in data set [6] amounted to 14%.
With `O=C(N/N=C/c1c(F)cccc1Cl)c1cc(-c2ccc(F)cc2F)ccc1O`, the CC50 at 42 h in data set [1] was greater than 50 µM. Besides, the inhibition at 50 µM was determined as 74% in data set [2] and 83% in data set [3]. Besides, in data set [4], the EC50 was 3.9 µM. In addition, the “Ratio CC50/EC50” value in data set [5] was greater than 12.8. Besides, the inhibition in data set [6] came to 11%.
Turning to `O=C(O)c1cc(-c2ccc(F)cc2F)ccc1O` [DIFLUNISAL], the IC50 result is “Not Active” in data set [7] (huh-7); “Not Active” in data set [8] (hepg2); “Not Active” in data set [9] (hep 3b2); 51.7 µM in data set [10]; 29.8 µM in data set [11]; “Not Active” in [12] (snu-475). Besides, the result in [13] and in data set [14] was inactive.
